High-throughput results (PubChem BioAssay)
Rows were chosen to be rich in hits. Some 4.2% of all compounds tested hit in one or more screens of this group.
UPR XBP1 act: adaptive UPR (XBP1) activation | CHO-XBP1 luciferase reporter, IRE1-XBP1 UPR activation, luminescence; percent of tunicamycin response, DMSO as zero | activation, % at 20 µM | hit rate 0.33% among 330,000;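 active means versus positive control, 20 µM dose yields 30% or more activation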;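 further: 100% = tunicamycin at 10 µg/mL and 0% = DMSO only wells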
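Material: CHO cell line with stable XBP1 luciferase reporter; schedule: 16-18 h cell attachment at 37 °C, then 6 h compound exposure; signal: glow luminescence from Steady-Glo reagent; medium: serum-containing F12 medium, 10% FBS; benchmarks: tunicamycin 10 µg/mL and vehicle-only wells; read-out: percent activation relative to tunicamycin reference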
CHOP UPR activ: activators of apoptotic arm of unfolded protein response (CHOP); CHO-CHOP luciferase reporter, UPR activation, luminescence; percent of tunicamycin response over DMSO baseline; activation, % at 10 µM; hit rate 0.34% among 330,000; AID 449763;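 active means at 10 µM dose, activation of 40% or more, normalized to positive control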;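 further: 100% = tunicamycin at 10 µg/mL and 0% = DMSO alone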
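Material: CHO-CHOP cells, stable luciferase reporter of PERK-eIF2a-CHOP signalling; quantity: 500 reporter cells seeded per well; buffer or medium: F12 medium containing 10% fetal bovine serum; compound: one dose, 10 µM in 0.5% DMSO; incubation: 6 h compound treatment, 37 °C; measured by: Steady-Glo luciferase luminescence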
CHOP inhibitor: CHOP inhibition in unfolded protein response | CHO-K1 CHOP-promoter luciferase, tunicamycin-induced, 15-18 h | hit rate 3.8% among 220,000 | AID 2732 | inhibition, % at 10 µM;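 active means compounds that reduced the stress-induced luciferase reporter signal by more than about 70% of percent inhibition, limit read from the data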;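 further: 0% = tunicamycin plus vehicle and 100% = wells without tunicamycin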
Lipid droplet: modulators of hepatic lipid droplet formation | AML12 mouse hepatocytes, oleate lipid droplets, BODIPY imaging | inhibition, % at 6.5 µM | hit rate 0.4% among 240,000;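 active means lipid droplet intensity inhibited by at least 50%, with more than 500 cells counted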
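Material: mouse AML12 hepatocyte cell line, fixed after treatment; Timing: compound with oleate, overnight; Technique: high-content imaging of BODIPY-stained droplets and DAPI nuclei; Probe or stimulus: oleate, 100 µM final; Dosing: compound at 6.5 µM only.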
ANO1 block: inhibitors of mouse TMEM16A calcium-activated chloride channel; hit rate 1.2% among 310,000; normalized B-score (activity score, 25-100; higher = stronger inhibition) at 10 µM; HEK293 TMEM16A/YFP iodide influx fluorescence, ionomycin; Q8BHY3; AID 588511;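 active means ratio plate-corrected score three or more library SD toward inhibition, starting fluorescence score within five deviations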;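 further: score derived from kinetic fluorescence span divided by baseline fluorescence per well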
Target sequence (Q8BHY3 whole entry, looked up): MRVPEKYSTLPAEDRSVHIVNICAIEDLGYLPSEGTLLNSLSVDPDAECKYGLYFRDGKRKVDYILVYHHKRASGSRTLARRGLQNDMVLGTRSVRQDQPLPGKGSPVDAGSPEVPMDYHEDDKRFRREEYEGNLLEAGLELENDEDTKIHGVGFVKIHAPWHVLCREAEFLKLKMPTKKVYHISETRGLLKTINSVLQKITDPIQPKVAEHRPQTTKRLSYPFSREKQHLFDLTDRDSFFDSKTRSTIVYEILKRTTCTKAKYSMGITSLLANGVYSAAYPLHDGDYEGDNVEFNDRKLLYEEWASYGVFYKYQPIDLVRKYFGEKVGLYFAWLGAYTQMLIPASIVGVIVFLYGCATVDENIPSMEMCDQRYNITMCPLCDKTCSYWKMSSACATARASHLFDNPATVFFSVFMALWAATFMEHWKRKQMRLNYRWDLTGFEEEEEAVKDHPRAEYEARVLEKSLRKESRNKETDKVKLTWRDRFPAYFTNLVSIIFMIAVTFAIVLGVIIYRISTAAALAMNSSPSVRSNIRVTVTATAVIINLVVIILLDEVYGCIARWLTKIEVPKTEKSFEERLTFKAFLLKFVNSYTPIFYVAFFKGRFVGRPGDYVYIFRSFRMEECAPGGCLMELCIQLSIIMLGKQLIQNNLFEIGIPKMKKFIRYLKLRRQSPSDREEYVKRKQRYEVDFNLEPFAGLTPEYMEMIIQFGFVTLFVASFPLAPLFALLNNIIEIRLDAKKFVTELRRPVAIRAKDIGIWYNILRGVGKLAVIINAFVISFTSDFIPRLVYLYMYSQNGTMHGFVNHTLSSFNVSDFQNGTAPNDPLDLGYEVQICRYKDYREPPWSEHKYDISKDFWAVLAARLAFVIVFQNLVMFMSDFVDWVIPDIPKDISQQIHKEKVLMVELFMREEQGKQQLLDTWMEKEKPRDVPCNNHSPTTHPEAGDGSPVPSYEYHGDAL
ANO1 activ: activates or potentiates the mouse TMEM16A chloride channel; Q8BHY3; HEK293 TMEM16A/YFP-H148Q/I152L, iodide quench fluorescence; active compounds read low; B-score at 10 µM; hit rate 0.3% among 340,000;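 active means fluorescence-ratio B-score plate-corrected deviation score at least 3 library SD below zero, with starting fluorescence score within 5 deviations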;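 further: channel opened by trigger with iodide after compound preincubation; score built on the fluorescence ratio of max minus min over baseline; more negative score means more quench and so TMEM16A activation or potentiation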
CHOP confirm: confirmation of CHOP induction inhibitors; inhibition, % at 10 µM; CHO-CHOP promoter luciferase reporter, tunicamycin-induced, luminescence; AID 504437; hit rate 45% among 2,100; shares compounds with CHOP inhibitor;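 active means mean of three repeat readings of reporter signal inhibition above a set limit, cut at about 70% in these data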;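 further: 0% = tunicamycin plus vehicle and 100% = wells lacking tunicamycin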
CHOP UPR conf: confirmation of apoptotic unfolded protein response (CHOP) activators; CHO-CHOP cells, CHOP-luciferase reporter luminescence; percent of tunicamycin response, DMSO as zero; activation, % at 10 µM; AID 463112; shares compounds with CHOP UPR activ; hit rate 64% among 1,000; in the data active means activation above about 33%;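 further: 0% = DMSO wells and 100% = tunicamycin 10 µg/mL wells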
XBP1 UPR conf: adaptive UPR (XBP1) activation, confirmed; activation, % at 20 µM; hit rate 63% among 1,000; CHO-XBP1 IRE1-XBP1 luciferase reporter, luminescence; shares compounds with UPR XBP1 act; AID 485299;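 active means reporter signal at least 30% of the positive control's activation in two or more of four replicate wells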;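 further: plate controls were DMSO negative control for no effect and tunicamycin 10 µg/mL positive control for full effect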
The depositor's hits bear a star; i = inactive; x = not tested or not shown.

SMILES	UPR XBP1 act	CHOP UPR activ	CHOP inhibitor	Lipid droplet	ANO1 block	ANO1 activ	CHOP confirm	others
O=C(NCCNC(=O)Oc1cccc2ccccc12)Oc1cccc2ccccc12	x	x	x	x	x	i	x
CCCCCCCCCCCCCCCC(=O)NCCc1c[nH]c2ccccc12	-3	0	7	-1	i	i	x
COc1ccc(-c2cc(C(F)(F)F)nc(SCC(=O)Nc3ccc4c(c3)OCO4)n2)cc1	55*	0	99*	-19	i	i	66	XBP1 UPR conf=0
CC(=O)Nc1ccc(C(=O)N/C(=C\c2ccccc2)C(=O)Nc2cccc(C(=O)O)c2)cc1	-2	2	10	x	i	i	x
CC(C)C[C@@H]1NC(=O)[C@H](Cc2ccc(O)cc2)NC(=O)[C@H](CCC(N)=O)NC(=O)c2cc([N+](=O)[O-])cc(I)c2NCC[C@@H](C(N)=O)NC1=O	-3	1	-17	6	i	x	x
N=c1n(CC(=O)c2ccc([N+](=O)[O-])cc2)c2ccccc2n1Cc1ccccc1Cl	x	x	35	3	i	i	x
O=C(COc1ccc(S(=O)(=O)N2CCOCC2)cc1)N1CCOCC1	-2	0	x	x	x	i	x
Cc1ccc(NC(=O)C2CCN(S(=O)(=O)c3cc([N+](=O)[O-])ccc3Cl)CC2)nc1	-3	7	x	x	x	i	x
Cc1nn(Cc2c(Cl)cccc2Cl)c(C)c1NC(=O)c1cn(-c2ccccc2)nc1-c1ccccc1	78*	146*	109*	x	i	i	106*	CHOP UPR conf=76*;XBP1 UPR conf=85*
CCN(CC)CCn1c(SCC(=O)Nc2ccc(F)cc2)nc2c(sc3ccccc32)c1=O	166*	9	104*	-24	i	x	90*	XBP1 UPR conf=228*
Cc1ccc(S(=O)(=O)NCc2ccc(C(=O)NC3CCCCC3)cc2)cc1	-2	2	x	-4	i	i	x
Cc1ccc(N=Cc2c(O)n(-c3ccc4c(c3)OCO4)c(=O)c3ccccc23)cc1	35*	8	102*	4	i	i	-145	XBP1 UPR conf=27*
CCOC(=O)c1c(NC(C)=O)sc2c(OCC(O)CNC(C)(C)C)c(Br)ccc12 (stereo not given)	62*	1	105*	-4	i	-7.1*	62	XBP1 UPR conf=111*
O=C(NCC1OCCc2ccccc21)c1ccc(NC(=O)c2ccc(Cl)cc2)cc1 (stereo not given)	38*	2	103*	24	i	i	57	XBP1 UPR conf=25
O=C(NCCc1nc(-c2ccccc2)cs1)c1ccc(Br)cc1	-1	0	55	-12	i	i	x
O=C(NN=C(c1ccccc1)c1ccccc1)C(CCl)C1CCCCC1 (stereo not given)	0	1	x	x	x	i	x
O=c1cc(C(Cl)(Cl)Cl)oc2c1ccc1ccccc12	163*	47*	100*	-67	i	i	-10	CHOP UPR conf=33*;XBP1 UPR conf=286*
Cc1cccc(Cn2cc(/C=C/[N+](=O)[O-])c3ccccc32)c1	53*	50*	102*	x	i	i	-28	CHOP UPR conf=218*
COc1ccccc1-c1cn[nH]c1-c1ccc(OCc2ccc([N+](=O)[O-])cc2)cc1O	42*	-1	99*	-5	i	i	-11	XBP1 UPR conf=19
O=S(Cc1ccc(Cl)cc1)CC(O)(c1ccccc1)c1ccccc1 (stereo not given)	1	-3	21	x	i	i	x
O=C(Nc1ccc(Br)cc1)c1cc(-c2ccncc2)nc2ccccc12	122*	67*	x	x	x	i	x	CHOP UPR conf=29;XBP1 UPR conf=105*
CC(C)C[C@H](NC(=O)[C@H](Cc1ccccc1)n1c(=O)[nH]c2ccccc2c1=O)C(=O)N1CCC[C@@H]1C(=O)O	-1	-2	x	-2	i	i	x
COc1cccc(/C=N/NC(=O)NC2CCCCC2)c1O	6	4	-20	2	i	i	x
CCCn1c(=S)[nH]c2cc(C(=O)N3CCN(c4ccccc4OC)CC3)ccc2c1=O	-4	-1	25	14	i	i	x
CC(=O)Nc1ccc(-c2csc(Nc3cc(C)ccn3)n2)cc1	7	4	9	7	i	i	x
SMILES	UPR XBP1 act	CHOP UPR activ	CHOP inhibitor	Lipid droplet	ANO1 block	ANO1 activ	CHOP confirm	others
COc1cc([N+](=O)[O-])cc(/C=N/NC(=O)c2ccc(NC(=O)c3ccc(C)cc3)cc2)c1O	38*	49*	105*	22	x	i	49	CHOP UPR conf=64*;XBP1 UPR conf=44*
CCCn1c(SCc2nc3sc(C)c(C)c3c(=O)[nH]2)nc2ccccc2c1=O	78*	-2	106*	x	i	i	24	XBP1 UPR conf=180*
CCc1nc(N=Nc2c(O)[nH]c3ccccc23)c2c3c(sc2n1)CCC3	35*	94*	101*	10	i	i	35	CHOP UPR conf=76*;XBP1 UPR conf=168*
COc1cc(C(=O)OCn2nnc3ccccc3c2=O)cc(OC)c1OC	2	0	-21	8	i	i	x
Cc1cccc(CSC(=N)N)c1	1	-1	-16	14	i	i	x
Cc1cccnc1Nc1nc(-c2ccccn2)cs1	11	451*	-79	-95	i	i	x	CHOP UPR conf=471*
O=C(Nc1ccccc1Br)C1CC(=O)N(c2ccc3c4c(cccc24)CC3)C1 (stereo not given)	1	-2	17	-12	i	i	x
O=C1NN=C(c2ccc(Cl)cc2)CC1c1c[nH]c2ccccc12 (stereo not given)	-5	-2	4	0	i	i	x
COc1cccc(-n2nnnc2SCC(=O)Nc2nc3c(s2)CCCC3)c1	11	0	9	-20	i	i	x
O=C(Cn1c2ccc(F)cc2c2nc3n(c(=O)c21)CCS3)Nc1ccc(Cl)cc1F	82*	-1	96*	4	i	i	19	XBP1 UPR conf=34*
CCCCNC(=O)c1ccc(Cn2c(=S)[nH]c3c([nH]c4ccc(OC)cc43)c2=O)cc1	41*	2	105*	-46	i	i	16	XBP1 UPR conf=64*
O=C(COC(=O)Cc1c[nH]c2ccccc12)Nc1c(Cl)cccc1C(F)(F)F	1	5	x	x	i	i	x
O=C(OCC(=O)N1CCCc2ccccc21)c1ccccc1OC(F)F	0	-1	x	x	x	i	x
